Data published in ChEMBL document CHEMBL3244233, “Synthesis and biological activities of some N6- and N9-carbamoyladenines and related ribonucleosides” (1977).
The source made the active and inactive calls. The calls are words filed in the database; no cut-off is given here.

Assays:
Format in all cases: functional
[1] = Growth inhibition of human Nc37 cells assessed as viable cells at 10^-4 M after 72 hrs relative to control; conditions: NC-37, 72 h, read-out: Activity
Outline: (§1)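 Nc 37 cells come from a normal human buffy coat, RPMI 6410 from the buffy coat of a myeloblastic leukemia patient, and L1210 is mouse leukemia. Cells were grown in RPMI 1640 with 10% fetal calf serum and exposed to compound at 10^-4 M in medium containing 0.5% Me2SO for 72 h. Viable cell number is expressed as percent of 0.5% Me2SO controls and scored as ++ 30-60%, + 60-80%, ± 80-90%, NA 90-110%.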

[2] = Growth inhibition of human RPMI6410 cells assessed as viable cells at 10^-4 M after 72 hrs relative to control; conditions: RPMI 6410, 72 h, read-out: Activity; outline: as §1
[3] = tested on: L1210; assay: Growth inhibition of mouse L1210 cells assessed as viable cells at 10^-4 M after 72 hrs relative to control; conditions: L1210, 72 h, read-out: Activity; outline: as §1
[4] = tested on: L1210; assay: Growth inhibition of mouse L1210 cells at 10^-4 M after 72 hrs relative to control; conditions: L1210, 72 h, read-out: GI; outline: as §1
[5] = tested on: L1210; assay: Antitumor activity against mouse L1210 cells allografted in mouse assessed as increase in life span of host
[6] = Growth inhibition of human RPMI6410 cells assessed as viable cells at 10^-5 M after 72 hrs relative to control; conditions: RPMI 6410, 72 h, read-out: Activity
[7] = Growth inhibition of human Nc37 cells assessed as viable cells at 10^-5 M after 72 hrs relative to control; conditions: NC-37, 72 h, read-out: Activity
[8] = tested on: L1210; assay: Growth inhibition of mouse L1210 cells assessed as viable cells at 10^-5 M after 72 hrs relative to control; conditions: L1210, 72 h, read-out: Activity

Compound | viability at 100 µM [1] | viability at 100 µM [2] | viability at 100 µM [3] | inhibition of growth at 100 µM [4] | Activity [5] | viability at 10 µM [6] | viability at 10 µM [7] | viability at 10 µM [8]
O=C(NCCc1ccccc1Cl)Nc1ncnc2c1ncn2[C@@H]1O[C@H](CO)[C@@H](O)[C@H]1O | 60% |  |  |  |  |  |  | 
O=C(Nc1ncnc2[nH]cnc12)NC1CCCCC1 | 60% | 60% | 60% |  |  |  |  | 
COc1ccc(NC(=O)Nc2ncnc3c2ncn3C(=O)Nc2ccc(OC)cc2)cc1 | 90% | 90% | 30% |  |  |  |  | 
Nc1ncnc2c1ncn2C(=O)Nc1ccccc1F | 90% | 60% | 60% |  |  |  |  | 
CN(C(=O)Nc1ccccc1Cl)c1ncnc2c1ncn2C(=O)Nc1ccccc1Cl | 90% | 60% | 30% |  |  |  |  | 
Nc1ncnc2c1ncn2C(=O)NCC(=O)OCc1ccccc1 | 60% | 80% | > 30% | ≥ 70% |  |  |  | 
O=C(Nc1ccccc1)Nc1ncnc2c1ncn2C(=O)Nc1ccccc1 | 60% | 80% | 30% |  |  |  |  | 
CCCCNC(=S)n1cnc2c(N)ncnc21 | 60% | 60% | 60% |  |  |  |  | 
O=C(Nc1ccccc1F)Nc1ncnc2c1ncn2[C@@H]1O[C@H](CO)[C@@H](O)[C@H]1O | 60% | 30% | 30% |  |  |  |  | 
CCOC(=O)CNC(=O)n1cnc2c(N)ncnc21 | 60% | 60% | 30% |  |  |  |  | 
CNC(=O)n1cnc2c(NC)ncnc21 | 30% | 60% | 90% |  |  |  |  | 
O=C(Nc1ccc(F)cc1)Nc1ncnc2[nH]cnc12 | 90% | 90% | 30% |  |  |  |  | 
Cc1ccc(NC(=O)Nc2[nH]cnc3ncnc2-3)cc1 | 90% | 60% | > 30% |  |  |  |  | 
CC(=O)n1cnc2c(N)ncnc21 | 90% | 90% | 30% |  |  |  |  | 
CC(C)(C)CNC(=O)Nc1ncnc2c1ncn2[C@@H]1O[C@H](CO)[C@@H](O)[C@H]1O | 90% | 90% | 80% |  |  |  |  | 
CCCCNC(=O)Nc1ncnc2[nH]cnc12 | 60% | 60% | 30% |  |  |  |  | 
CC(C)(C)NC(=O)Nc1ncnc2[nH]cnc12 | 60% | 60% | 60% |  |  |  |  | 
CNC(=O)n1cnc2c(N)ncnc21 | 30% | 30% | 30% | ≥ 70% | inactive | 60% | 60% | 
Nc1ncnc2c1ncn2C(=O)N[C@@H](Cc1ccccc1)C(=O)O | 30% | 80% | > 30% | ≥ 70% |  |  |  | 
CNC(=O)Nc1ncnc2c1ncn2C(=O)NC | 90% | 80% | 80% |  |  |  |  | 
O=C(Nc1ccccc1)Nc1ncnc2[nH]cnc12 | 60% | 80% | 60% |  |  |  |  | 
CCCCCCCC(=O)n1cnc2c(N)ncnc21 | 60% | 60% | 30% |  |  |  |  | 
O=C(Nc1ccc(Br)cc1)Nc1ncnc2c1ncn2C(=O)Nc1ccc(Br)cc1 | 60% |  |  |  |  |  |  | 
CCOC(=O)n1cnc2c(NC)ncnc21 | 30% | 30% | 90% |  |  |  |  | 
CC(C)(C)NC(=O)n1cnc2c(N)ncnc21 | 60% | 60% | > 30% | ≥ 70% |  |  |  | 
CCCC(=O)n1cnc2c(N)ncnc21 | 90% | 60% | 60% |  |  |  |  | 
CNC(=S)Nc1ncnc2[nH]cnc12 | 60% | 60% | 60% |  |  |  |  | 

Compound | viability at 100 µM [1] | viability at 100 µM [2] | viability at 100 µM [3] | inhibition of growth at 100 µM [4] | Activity [5] | viability at 10 µM [6] | viability at 10 µM [7] | viability at 10 µM [8]
CCCCNC(=O)Nc1ncnc2c1ncn2C(=O)NCCCC | 90% | 60% | 30% |  |  |  |  | 
O=C(NCCc1ccccc1Cl)Nc1ncnc2[nH]cnc12 | 30% | 60% | 60% |  |  |  |  | 
CCOC(=O)CNC(=O)N(C)c1ncnc2c1ncn2C(=O)NCC(=O)OCC | 90% | 90% | 60% |  |  |  |  | 
CC(=O)OC[C@H]1O[C@@H](n2cnc3c(NC(=O)Nc4ccc(Cl)cc4)ncnc32)[C@H](OC(C)=O)[C@@H]1OC(C)=O | 30% | 30% | > 30% |  |  |  |  | 
CC(C)C(NC(=O)n1cnc2c(N)ncnc21)C(=O)OCc1ccccc1 (centres undefined) | 60% | 30% | 30% |  |  |  |  | 
CC(OCc1ccccc1)C(NC(=O)n1cnc2c(N)ncnc21)C(=O)OCc1ccccc1 (centres undefined) | 60% | 60% | > 30% | ≥ 70% |  |  |  | 
C=CCNC(=O)Nc1ncnc2[nH]cnc12 | 60% | 60% | 60% |  |  |  |  | 
CNC(=O)Nc1ncnc2c1ncn2C(=O)Nc1ccccc1 | 90% | 90% | 30% |  |  |  |  | 
Nc1ncnc2c1ncn2C(=O)NC1CCCCC1 | 30% | 30% | > 30% | ≥ 70% |  |  |  | 
CC(C)(C)NC(=O)n1cnc2c(NC(=O)Nc3ccccc3F)ncnc21 | 60% | 60% | > 30% |  |  |  |  | 
O=C(Nc1ccc(Cl)cc1)Nc1ncnc2c1ncn2[C@@H]1O[C@H](CO)[C@@H](O)[C@H]1O | 30% | 30% | > 30% |  | inactive |  |  | 
CNC(=S)n1cnc2c(N)ncnc21 |  |  |  | ≥ 70% | inactive | 30% | 30% | > 30%
O=C(Nc1cccc2ccccc12)Nc1ncnc2c1ncn2C(=O)Nc1cccc2ccccc12 | 30% | 30% | > 30% |  | inactive |  |  | 
CNc1ncnc2c1ncn2C(=O)NC(C)(C)C | 60% | 60% | 60% |  |  |  |  | 
Cc1ccccc1NC(=O)Nc1ncnc2c1ncn2C(=O)Nc1ccccc1C | 60% | 90% | 60% |  |  |  |  | 
C=CCNC(=O)n1cnc2c(N)ncnc21 | 30% | 60% | > 30% | ≥ 70% |  |  |  | 
CC(=O)OC[C@H]1O[C@@H](n2cnc3c(NC(=O)Nc4ccccc4Cl)ncnc32)[C@H](OC(C)=O)[C@@H]1OC(C)=O | 30% | 30% | > 30% |  |  |  |  | 
CNC(=O)N(C)c1ncnc2c1ncn2C(=O)NC | 30% | 60% | 30% |  |  |  |  | 
Nc1ncnc2c1ncn2C(=O)Nc1ccccc1 | 90% | 60% | 30% |  |  |  |  | 
O=C(O)CNC(=O)CNC(=O)Nc1ncnc2[nH]cnc12 | 90% | 90% | 90% |  |  |  |  | 
CCCCNC(=O)n1cnc2c(N)ncnc21 | 30% | 30% | > 30% | ≥ 70% |  |  |  | 
CN(C(=O)Nc1ccccc1)c1ncnc2c1ncn2C(=O)Nc1ccccc1 | 90% | 60% | 30% |  |  |  |  | 
Nc1ncnc2c1ncn2C(=O)NC(Cc1ccccc1)C(=O)OCc1ccccc1 (centres undefined) | 60% | 90% | 30% |  |  |  |  | 
CCCCNC(=S)Nc1ncnc2[nH]cnc12 | 30% | 60% | 30% |  |  |  |  | 
O=C(Nc1ccccc1C(F)(F)F)Nc1ncnc2[nH]cnc12 | 30% | 90% |  |  |  |  |  | 
COc1ccc(NC(=O)Nc2ncnc3c2ncn3C(=O)NC(C)(C)C)cc1 | 90% | 80% | 80% |  |  |  |  | 
